In PMC5439940 (International Journal of Nanomedicine, 2017):

Key:
[1] = test system: A549 or CoLo-357 cells; type: cell-based, human; conditions: for Effect of inhibitor on liposome accumulation/binding: preincubation with inhibitor, then liposomes 100 μM total lipids, 37°C
[2] = test system: ASF-LL T-cell leukemic lymphoma; experiment: Antitumor effect in transplanted mouse T-cell leukemic lymphoma; type: in vivo
Summary of the method: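 A/Sn female mice aged 6 or 12 months, one experiment per age, received 10^6 ASF-LL cells SC on day 0. Groups of n=6 got IV free parent drug (10 mg/kg) or an equivalent liposomal prodrug dose in 0.2 mL PBS/1 mM EDTA, pH 7.0, on days 3, 5, 10 and 12. Controls got vehicle. Daily survival monitoring; euthanasia at >20% weight loss and/or food rejection. Mean ± SD, Student's t-test.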

[3] = Plasma retention of liposomal MTX-DG versus intact MTX in mice; type: in vivo; conditions: IV
Summary of the method: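 Female F1(CBA × C57BL/6) mice, 20–22 g, 6–8 weeks old, received 10 mg/kg free parent drug or an equivalent liposomal prodrug dose IV by tail vein (0.2 mL). Groups of n=3 were decapitated at set times and serum collected at 600×g for 10 min. Drug was measured by RP-HPLC after HClO4 deproteinisation; prodrug by RP-HPLC with UV detection at 313 nm. Both were calibrated against spiked or extracted control serum.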

## CN(C)CCCN1c2ccccc2Sc2ccc(Cl)cc21 [chlorpromazine]
[1]
  Effect of inhibitor on liposome accumulation/binding: concentration-dependent decrease in liposome accumulation

## C=C1[C@@H](C)[C@H]2[C@H](Cc3ccccc3)NC(=O)[C@]23OC(=O)/C=C/[C@H](O)CCC[C@@H](C)C/C=C/[C@H]3[C@@H]1O [cytochalasin B]
[1]
  Effect of inhibitor on liposome accumulation/binding: elusive effects

## COc1cc2c(c(OC)c1OC)-c1ccc(OC)c(=O)cc1[C@@H](NC(C)=O)CC2 [colchicine]
[1]
  Effect of inhibitor on liposome accumulation/binding: elusive effects

## COC(=O)Nc1nc2ccc(C(=O)c3cccs3)cc2[nH]1 [nocodazole]
[1]
  Effect of inhibitor on liposome accumulation/binding: elusive effects

## Methyl-β-cyclodextrin
[1]; in the range of concentrations required for the inhibitory studies
  Cell death caused by inhibitor: > 50%

## CN(Cc1cnc2nc(N)nc(N)c2n1)c1ccc(C(=O)N[C@@H](CCC(=O)O)C(=O)O)cc1 [MTX, Methotrexate]
[2]; both experiments, 10 mg/kg MTX or equivalent IV on days 3, 5, 10, 12
  Delay of palpable lymphoma appearance and tumor growth vs controls: significant delay in palpable lymphoma appearance
[2]; first experiment, mice aged 6 months, 4 IV injections, days 3, 5, 10, 12
  Increase in the mean life span vs control group: 23%
[2]; second experiment, mice aged 12 months, 4 IV injections
  Toxicity / tolerability in old recipient mice: pronounced toxicity
[3]
  t1/2α and t1/2β of MTX relative to MTX-DG (times lower): approximately 4 times
